Assay results taken from paper PMC5835416 (Biochimica et biophysica acta, 2018).
Like-named read-outs stand apart in the source and are kept apart here.

Experiments:
tear lipocalin [1] = target: T1, tear lipocalin (Homo sapiens, UniProt P31025); assay: Fluorescence binding assay with NBD-labeled lipids; conditions: 1 μM tear lipocalin; for fluorescence in the presence of tear lipocalin compared to the unbound label: 1 μM ligand; for Kd: apparent, pH 7.3
Outline: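 After equilibration, fluorescence spectra recorded at 20°C, λex 420 nm. Relative intensity at 523 nm used to compute bound label. Triplicate runs, means taken. B/P versus unbound lipid fitted by nonlinear regression to a rectangular hyperbola or Hill equation, giving apparent Kd and n.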

tear lipocalin [2] = target: T1, tear lipocalin; assay: Linear spectral summation; type: binding; conditions: apparent, tear lipocalin 10 μM, pH 7.3
Outline: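 Each spectrum fitted as linear sum of bound reference (2 μM ligand + 10 μM protein), unbound reference (2 μM ligand in buffer) and baseline, yielding bound and free ligand. Triplicate means fitted to hyperbola or Hill equation.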

tear lipocalin [3] = target: T1, tear lipocalin; type: binding
Outline: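 Incubated 25°C 30 min or 34°C 16 h, then centrifuged ~196,000 × g, 1 h, same temperature. Bound (supernatant) and precipitated ligand quantified by absorbance via extinction coefficients. Lysozyme 10 μM as negative control. Triplicate means fitted to hyperbola and Hill equation.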

[4] = Centrifugal precipitation of lipid in buffer without protein; type: physicochemical; conditions: 10 mM Na-phosphate pH 7.3; ~196,000 × g
tear lipocalin [5] = target: T1, tear lipocalin; assay: DAUDA displacement fluorescence assay; type: binding; conditions: end of titration
[6] = apparent, Hill equation fit, 10 μM (C6) or 20 μM (C12) tear lipocalin, 10 mM sodium phosphate pH 7.3
[7] = apparent, hyperbola fit, 10 μM (C6) or 20 μM (C12) tear lipocalin, 10 mM sodium phosphate pH 7.3

T1 sequence (P31025 19-176): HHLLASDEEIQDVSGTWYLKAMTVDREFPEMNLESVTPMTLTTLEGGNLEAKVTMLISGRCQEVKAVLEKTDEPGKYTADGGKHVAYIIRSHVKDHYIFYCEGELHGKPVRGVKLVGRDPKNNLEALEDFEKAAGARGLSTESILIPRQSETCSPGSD

fluorescence in the presence of tear lipocalin compared to the unbound label (tear lipocalin [1])	Kd (tear lipocalin [1]; Hill equation fit)	Kd (tear lipocalin [1]; hyperbola fit)	Kd (tear lipocalin [2]; Hill equation fit)	Kd (tear lipocalin [2]; hyperbola fit)	Kd (tear lipocalin [3]; [6])	Kd (tear lipocalin [3]; [7])	apparent dissociation constant (Kd) (tear lipocalin [3]; fit not named)	precipitation in buffer [4]	residual DAUDA fluorescence compared with stearic acid (tear lipocalin [5])	Kd (tear lipocalin [3]; read-out: apparent dissociation constant (Kd), fit not named)	Structure (SMILES)
enhanced fluorescence	0.08 µM	0.08 µM	0.07 µM	0.06 µM	0.29 µM	0.32 µM	sub-micromolar	complete precipitation	–	–	CCCCCCCCCCCCC/C=C/[C@@H](O)[C@H](CO)NC(=O)CCCCCNc1ccc([N+](=O)[O-])c2nonc12 [C6-NBD ceramide, N-[6-[(7-nitro-2-1,3-benzoxadiazol-4-yl)amino]hexanoyl]-D-erythro-sphingosine]
–	–	–	–	–	–	–	–	–	twice as great	–	CCCCCCCCCCCCC/C=C/[C@@H](O)[C@H](CO)NC(=O)CCCCCCCCCCCCCCCCC [C18-ceramide, ceramide-N-(octadecanoyl) sphing-4-enine, also known as N-stearoyl-D-erythro-sphingosine]
enhanced fluorescence	0.1 µM	0.13 µM	–	–	1.06 µM	1.23 µM	–	complete precipitation	–	1.2 µM	CCCCCCCCCCCCC/C=C/[C@@H](O)[C@H](CO)NC(=O)CCCCCCCCCCCNc1ccc([N+](=O)[O-])c2nonc12 [C12-NBD ceramide, N-[12-[(7-nitro-2-1,3-benzoxadiazol-4-yl)amino]dodecanoyl]-D-erythro-sphingosine]
